From ChEMBL document CHEMBL1153564 (Antimicrob Agents Chemother, 2008)
≈ marks a conversion by molar mass, not a printed value. Calls of active or inactive are those of the source. The rule behind the calls is not given here. Starred links: 1 amine or outer side, 2 acyl side, 3 side chain; linkers in the order of their positions; H or OH if unused. Positions of bridges follow the written chain, without caps; N, C: chain ends. Non-standard residues stand in square brackets, D forms with d. Residues, ends and D or L forms follow the SMILES beside them. *: point of attachment. pTerphenylCO(4''-OnC5H11) = CCCCCOc1ccc(-c2ccc(-c3ccc(C(=O)*)cc3)cc2)cc1; Orn(4R-OH,5R-OH) = O=C([C@H](C[C@@H](O)[C@@H](O)N[*:3])N[*:1])[*:2]; hTyr(3S-OH,4S-OH) = N[C@H](C(=O)O)[C@H](O)[C@@H](O)c1ccc(O)cc1; Pro(3S-OH,4S-Me) = C[C@H]1CN[C@H](C(=O)O)[C@H]1O; Hyp = O=C(O)[C@@H]1C[C@@H](O)CN1

Key:
Nakaseomyces glabratus [1] = assay: Antifungal activity against Candida glabrata 34341 infected in neutropenic ICR/Swiss mouse candidiasis model assessed as dose required to maintain […] of 1.83 +/- 0.54 log10CFU per kidney administered intraperitoneally every 24 hrs up to 4 days measured per 24 hrs; format: functional
Nakaseomyces glabratus [2] = assay: Antifungal activity against Candida glabrata 5376 infected in neutropenic ICR/Swiss mouse candidiasis model assessed as suppression of fungal regrowth at 20 mg/kg, ip administered 2 hrs postinfection as single dose by time-kill assay; format: functional, organism-based; set-up: dose 20 mg/kg
Procedure, shortened: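 Neutropenic mice were infected i.v. and 2 h later given a single i.p. dose (1.25, 5 or 20 mg/kg). Groups of three treated and three control mice were killed at intervals over 96 h, and kidney CFU were counted on SDA (limit 100 CFU/ml). The post-antifungal effect is t − c: the time for a 1 log10 CFU/kidney increase once serum levels fall below the MIC in treated mice, minus the same time in controls.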

Candida albicans [3] = assay: Antifungal activity against Candida albicans K-1 infected in neutropenic ICR/Swiss mouse candidiasis model assessed as dose required for 1-log10 reduction in […] per kidney administered intraperitoneally every 24 hrs up to 4 days measured per 96 hrs; format: functional
Procedure, shortened: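 Neutropenic mice were infected iv with C. albicans K-1 2 h before therapy. Total doses of 1.25, 5, 20, 80 and 320 mg/kg/96 h were split into 1, 2, 4 or 6 ip doses (q96h, q48h, q24h, q16h), three mice per regimen. Effect is the log10 CFU/kidney relative to untreated controls at 96 h. Static and 1-log doses were taken from a Hill model fit.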

Nakaseomyces glabratus [4] = assay: Antifungal activity against Candida glabrata 5376 infected in neutropenic ICR/Swiss mouse candidiasis model assessed as reduction of […] in kidney at 1.25 mg/kg, ip administered 2 hrs postinfection as single dose measured after 96 hrs post dosing by time-kill assay; format: functional, organism-based; set-up: dose 1.25 mg/kg
Procedure, shortened: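 Neutropenic mice given a single ip dose (1.25, 5 or 20 mg/kg) 2 h after tail-vein infection. Kidneys from 3 mice per time point collected nine times over 96 h. Homogenates serially diluted 1:10 and plated on SDA, 24 h at 35°C. Detection limit 100 CFU/ml.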

Nakaseomyces glabratus [5] = assay: Antifungal activity against Candida glabrata 32930 infected in neutropenic ICR/Swiss mouse candidiasis model assessed as dose required for 1-log10 reduction in […] per kidney administered intraperitoneally every 24 hrs up to 4 days measured per 24 hrs; format: functional
Procedure, shortened: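 Neutropenic mice (cyclophosphamide sc on days −4, −1 and +2) were infected iv 2 h before therapy. Five total doses from 0.078 to 20 mg/kg/24 h were given ip q24h for 4 days, three mice per regimen. Kidney CFU were measured at the end of therapy. Static and 1-log-kill doses were derived from a Hill sigmoid dose-effect fit.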

[6] = Elimination half life in serum of neutropenic ICR/Swiss mouse candidiasis model at 20 mg/kg, ip by reverse-phase high-pressure liquid chromatography; format: ADME, organism-based; set-up: dose 20 mg/kg, route intraperitoneal; conditions: read-out: beta t1/2 (converted)
Procedure, shortened: (§1)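 Infected neutropenic ICR/Swiss mice given single ip doses (5, 20 or 80 mg/kg; 0.2 ml); serum from three isoflurane-anaesthetised mice at 1, 4, 8, 12, 24 and 48 h, stored at −80°C, assayed by reverse-phase HPLC with fluorescence detection, loratadine internal standard, linear 10–50,000 ng/ml. Noncompartmental analysis; half-life by nonlinear least squares.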

Candida albicans [7] = assay: Antifungal activity against Candida albicans 580 infected in neutropenic ICR/Swiss mouse candidiasis model assessed as fungal count per kidney administered 2 hrs postinfection measured up to 48 hrs; format: functional
Procedure, shortened: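 Untreated neutropenic mice infected via the tail vein (inoculum about 6.1 log10 CFU/ml, 0.1 ml). Growth is the rise in kidney CFU over 48 h. Kidneys were homogenised, serially diluted 1:10 and plated on SDA for 24 h at 35°C. Mean of three mice.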

Nakaseomyces glabratus [8] = assay: Antifungal activity against Candida glabrata 5376 infected in neutropenic ICR/Swiss mouse candidiasis model assessed as fungal count per kidney administered 2 hrs postinfection measured up to 48 hrs; format: functional
Procedure, shortened: (§2)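 Female ICR/Swiss mice (23–27 g) made neutropenic with cyclophosphamide s.c. (150 mg/kg day −4, 100 mg/kg day −1, 100 mg/kg day +2). Infected by tail vein with 0.1 ml inoculum (~6.1 log10 CFU/ml). Kidneys of untreated mice were homogenised and plated on SDA for 24 h at 35°C. Growth over 48 h is given as log10 CFU/kidney.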

Nakaseomyces glabratus [9] = assay: Antifungal activity against Candida glabrata 5376 infected in neutropenic ICR/Swiss mouse candidiasis model assessed as dose required for 1-log10 reduction in […] per kidney administered intraperitoneally every 24 hrs up to 4 days measured per 96 hrs; format: functional
Procedure, shortened: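 Neutropenic ICR/Swiss mice infected i.v. with the strain; therapy began 2 h later. Total doses of 1.25–320 mg/kg/96 h were given i.p. as 1, 2, 4 or 6 doses (q96h, q48h, q24h, q16h), three mice per regimen. Kidney CFU were counted after 4 days. Effect is the change from untreated controls at the end of therapy.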

Nakaseomyces glabratus [10] = assay: Antifungal activity against Candida glabrata 5592 infected in neutropenic ICR/Swiss mouse candidiasis model assessed as fungal count per kidney administered 2 hrs postinfection measured up to 48 hrs; format: functional; procedure, shortened: as §2
Nakaseomyces glabratus [11] = assay: Antifungal activity against Candida glabrata 33609 infected in neutropenic ICR/Swiss mouse candidiasis model assessed as dose required to maintain […] of 1.83 +/- 0.54 log10CFU per kidney administered intraperitoneally every 24 hrs up to 4 days measured per 24 hrs; format: functional
Candida albicans [12] = assay: Antifungal activity against Candida albicans K-1 infected in neutropenic ICR/Swiss mouse candidiasis model assessed as reduction of […] in kidney at 5 mg/kg, ip administered 2 hrs postinfection as single dose measured after 96 hrs post dosing by time-kill assay; format: functional, organism-based; set-up: dose 5 mg/kg
Procedure, shortened: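 Single ip dose (20, 5 or 1.25 mg/kg) given 2 h after iv infection of neutropenic mice with K-1. Three treated and three control mice were sampled at intervals over 96 h for kidney CFU. PAFE is the time for treated burden to rise 1 log10 after serum levels fall below MIC, minus the same time in controls. Free drug was taken as 1%.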

Candida albicans [13] = assay: Antifungal activity against Candida albicans after 24 hrs by broth microdilution method; format: functional
Mus musculus = assay: Cmax in serum of neutropenic ICR/Swiss mouse candidiasis model at 5 mg/kg, ip up to 4 hrs by reverse-phase high-pressure liquid chromatography; format: ADME, organism-based; set-up: dose 5 mg/kg, route intraperitoneal; conditions: in vivo; procedure, shortened: as §1
Candida albicans [14] = assay: Antifungal activity against Candida albicans K-1 infected in neutropenic ICR/Swiss mouse candidiasis model assessed as suppression of fungal regrowth at 1.25 mg/kg, ip administered 2 hrs postinfection as single dose by time-kill assay; format: functional, organism-based; set-up: dose 1.25 mg/kg
Procedure, shortened: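 Single ip dose of 1.25, 5 or 20 mg/kg given 2 h after iv infection of neutropenic mice. Groups of 3 treated and 3 control mice sampled at 1–24 h intervals over 96 h. Kidney homogenates plated on SDA, 24 h at 35°C. PAFE = time for treated burden to rise 1 log10 CFU/kidney after serum level fell below MIC, minus the same time in controls.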

Nakaseomyces glabratus [15] = assay: Antifungal activity against Candida glabrata 33609 assessed as complete growth inhibition after 24 hrs by CLSI end point method; format: functional; conditions: Nakaseomyces glabratus, 33609, 24 h
Procedure, shortened: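 CLSI M27-A2 broth dilution. Two end points read against the drug-free control well: partial inhibition (CLSI end point) and complete inhibition. Run in duplicate on four separate occasions; value is the mean. Drug stock in DMSO, diluted in 0.9% NaCl.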

SMILES: CCCCCOc1ccc(-c2ccc(-c3ccc(C(=O)N[C@H]4C[C@@H](O)[C@@H](O)NC(=O)[C@@H]5[C@@H](O)[C@@H](C)CN5C(=O)[C@H]([C@@H](C)O)NC(=O)[C@H]([C@H](O)[C@@H](O)c5ccc(O)cc5)NC(=O)[C@@H]5C[C@@H](O)CN5C(=O)[C@H]([C@@H](C)O)NC4=O)cc3)cc2)cc1 [ANIDULAFUNGIN] ({pTerphenylCO(4''-OnC5H11)}-[Orn(4R-OH,5R-OH)]T[Hyp][hTyr(3S-OH,4S-OH)]T[Pro(3S-OH,4S-Me)]; lactam 1-C)
- Activity (Nakaseomyces glabratus [1]): 6.9 mg/kg
- Activity (Nakaseomyces glabratus [2]): Active
- Activity (Candida albicans [3]): 8.1 mg/kg
- Activity (Nakaseomyces glabratus [4]): Active
- Activity (Nakaseomyces glabratus [5]): 3.31 mg/kg
- half-life [6]: 14.7 h
- log10cfu (Candida albicans [7]): 3.4
- log10cfu (Nakaseomyces glabratus [8]): 2.1
- Activity (Nakaseomyces glabratus [9]): 30.8 mg/kg
- log10cfu (Nakaseomyces glabratus [10]): 2.1
- Activity (Nakaseomyces glabratus [11]): 2 mg/kg
- Activity (Candida albicans [12]): Active
- MIC90 (Candida albicans [13]): 0.06 µg/mL (≈ 0.0526 µM)
- Cmax (Mus musculus): 4300 ng/mL
- Activity (Candida albicans [14]): Active
- MIC (Nakaseomyces glabratus [15]): 0.12 µg/mL (≈ 0.105 µM)
